Our source for the Drug metabolism and Retention_time values is ChEMBL document CHEMBL3526153, “Metabolism of gambogic acid in rats: a rare intestinal metabolic pathway responsible for its final disposition” (Drug Metab Dispos, 2011).

A short description of data set [1]: Drug level in rat liver microsomes assessed as CYP450-mediated compound formation treated with gambogic acid at 50 uM preincubated for 10 mins followed by NADPH addition measured after 1 hr by LC-DAD-MS/MS analysis. It counts as ADME. A digest of the protocol: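 GA 50 µM with rat liver microsomes 1.0 mg/mL in 0.1 M PBS pH 7.4, pre-incubated 10 min at 37 °C. Started with NADPH (6.0 mM final) and run 1 h at 37 °C. Controls lacked NADPH or microsomes; duplicate. Stopped with ice-cold acetonitrile, centrifuged, supernatant dried and reconstituted. Isocratic LC (65% acetonitrile), negative-ion ESI MS/MS.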

Data set [2] in a line: Retention time of the compound in Sprague-Dawley rat bile treated with gambogic acid at 4 mg/kg, iv measured over 24 hrs by LC-DAD-MS/MS analysis. It counts as ADME, organism-based. Also noted: dose 4 mg/kg, route intravenous. The settings on record: in vivo. A digest of the protocol: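 SD rats, n=4, bile-duct cannulated under chloral hydrate and allowed 1 h recovery. GA 4 mg/kg i.v.; bile collected on ice, pooled 0–24 h. C18 LC-DAD-MS/MS at 0.25 mL/min with acetonitrile gradient (38% to 80%) in 10 mM ammonium acetate, 40 °C, negative ESI.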

A short description of data set [3]: Drug level in Sprague-Dawley rat feces treated with gambogic acid at 4 mg/kg, iv measured over 24 hrs by LC-DAD-MS/MS analysis. Also noted: dose 4 mg/kg, route intravenous. The following applies: in vivo. It counts as ADME, organism-based. A digest of the protocol: (§1)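 SD rats (250 ± 20 g), n=4, given GA 4 mg/kg i.v. via tail vein in 2 mL; feces pooled 0–24 h and stored at −20 °C. Feces (0.6 g) homogenized in 50% acetonitrile, sonicated, centrifuged, filtered, then ethyl acetate extraction. Analysed by C18 LC-DAD-MS/MS (gradient 38–80% acetonitrile, 10 mM ammonium acetate, 40 °C), negative ESI.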

The test system of another data set is Plasma. Put plainly: Drug level in Sprague-Dawley rat plasma treated with gambogic acid at 4 mg/kg, iv measured over 4 hrs by LC-DAD-MS/MS analysis. It counts as ADME, organism-based. Also noted: dose 4 mg/kg, route intravenous. The settings on record: in vivo. A digest of the protocol:
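Six SD rats given GA 4 mg/kg i.v. via tail vein. Tail blood taken into heparin at 0.033–4 h; plasma separated at 3000 × g, 4 °C, and pooled 0–4 h. 1 mL extracted with 4 mL ethyl acetate, dried, reconstituted. Isocratic 68% acetonitrile, LC-MS/MS in negative ESI.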

The nature of data set [4]: Drug level in PBS buffer treated with gambogic acid at 50 uM preincubated for 10 mins followed by NADPH addition measured after 1 hr by LC-DAD-MS/MS analysis in absence of liver microsomes. It counts as physicochemical. A digest of the protocol: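 Control incubation with no microsomes: GA 50 μM (added in 5.0 μL acetonitrile) in 0.1 M PBS pH 7.4, 1.0 mL, preincubated 10 min at 37 °C with shaking. NADPH added to 6.0 mM final, then 1 h at 37 °C, duplicate. Stopped with ice-cold acetonitrile, centrifuged, supernatant dried under N2, reconstituted in mobile phase. LC-MS/MS with negative ESI, isocratic 65% acetonitrile.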

The nature of data set [5]: Drug level in Sprague-Dawley rat gut treated with gambogic acid at 4 mg/kg, iv. It counts as ADME, organism-based. Also noted: dose 4 mg/kg, route intravenous. The settings on record: in vivo.
Data set [6] can be described thus: Drug level in intestine (unknown origin) treated with gambogic acid. It counts as ADME, tissue-based. A digest of the protocol: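 Intestinal contents from undosed rats homogenized in 5 mL water. 100 μL of 1.0 mg/mL GA solution added, incubated about 24 h at 37 °C, duplicate. 1.0 mL extracted with ethyl acetate. LC-MS/MS with negative ESI, SIM at m/z 709.3 plus full and product-ion scans, acetonitrile gradient 50–90%.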

Data set [7] can be described thus: Retention time of the compound in Sprague-Dawley rat feces treated with gambogic acid at 4 mg/kg, iv measured over 24 hrs by LC-DAD-MS/MS analysis. It counts as ADME, organism-based. Also noted: dose 4 mg/kg, route intravenous. The following applies: in vivo. A digest of the protocol:
as §1

The subject of another data set is Liver microsome. Put plainly: Drug level in rat liver microsomes treated with gambogic acid at 50 uM preincubated for 10 mins followed by UDPGA addition measured after 2 hrs by LC-MS/MS analysis. It counts as ADME. A digest of the protocol: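 Rat liver microsomes 1.0 mg/mL pretreated with alamethicin 50 μg/mg protein. GA 50 μM, saccharic acid-1,4-lactone 6 mM, in 0.05 M Tris-HCl pH 7.4. Preincubated 10 min at 37 °C, started with UDPGA (6.0 mM final), run 2 h at 37 °C, duplicate. Quenched with ice-cold acetonitrile. LC-MS/MS in negative ESI with acetonitrile gradient 50–95%.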

`CC(C)=CCC[C@]1(C)C=Cc2c(O)c3c(c(CC=C(C)C)c2O1)O[C@]12[C@H]4C[C@H](C(=O)[C@]1(C/C=C(/C)C(=O)O)OC4(C)C)C1OC12C3=O` (stereo not given in full): the Drug metabolism result in data set [1] and in data set [3] was “metabolite_detected” in each case. In addition, in [2], the Retention_time was 43.8 min.

Turning to `CC(C)=CCC[C@]1(C)C=Cc2c(O)c3c(c(CC=C(C)C)c2O1)O[C@]12C(C3=O)C(O[C@@H]3O[C@H](CO)[C@@H](O)[C@H](O)[C@H]3O)[C@@H]3C[C@H]1C(C)(C)O[C@@]2(C/C=C(/C)C(=O)O)C3=O` (stereo not given in full), in data set [2], the Retention_time was found to be 38.7 min.

`CC(C)=CCC[C@]1(C)C=Cc2c(O)c3c(c(CC=C(C)C)c2O1)O[C@]12C(C3=O)C(O)[C@@H]3C[C@H]1C(C)(C)O[C@@]2(C/C=C(/C)C(=O)O)C3=O` (stereo not given in full): the Drug metabolism result (in data set [1]; in the data set on Plasma; in data set [4]; in data set [3]) was “metabolite_detected” each time. The same molecule returned a Retention_time in [2] of 39.5 min.

For the molecule `CC(C)=CCC[C@]1(C)C=Cc2c(O)c3c(c(CC=C(C)C)c2O1)O[C@]12C(C3=O)[C@H](S(=O)(=O)O)[C@@H]3C[C@H]1C(C)(C)O[C@@]2(C/C=C(/C)C(=O)O)C3=O` (stereo not given in full), the Drug metabolism result in data set [5] and in data set [6] was “metabolite_detected” each time. In data set [7], this molecule registered a Retention_time of 16.9 min.

In [2], `CC(C)=CCC[C@]1(C)C=Cc2c(O)c3c(c(CC=C(C)C)c2O1)O[C@]12[C@H]4C[C@H](C(=O)[C@]1(C/C=C(/C)C(=O)O[C@@H]1O[C@H](CO)[C@@H](O)[C@H](O)[C@H]1O)OC4(C)C)C1OC12C3=O` (stereo not given in full) yielded a Retention_time of 39 min.

Take `CC(C)=CCC[C@]1(C)C=Cc2c(O)c3c(c(CC=C(C)C)c2O1)O[C@]12C(=C[C@@H]4C[C@H]1C(C)(C)O[C@@]2(C/C=C(/C)C(=O)O[C@@H]1O[C@H](CO)[C@@H](O)[C@H](O)[C@H]1O)C4=O)C3=O`: the Retention_time in data set [2] came to 40.3 min.

Consider `CC(C)=CCC[C@]1(C)C=Cc2c(O)c3c(c(CC=C(C)C)c2O1)O[C@]12C(=C[C@@H]4C[C@H]1C(C)(C)O[C@@]2(C/C=C(/C)C(=O)O[C@@H]1O[C@H](C(=O)O)[C@@H](O)[C@H](O)[C@H]1O)C4=O)C3=O`, for which the Retention_time in data set [2] was 23.6 min. Also, the Drug metabolism result (in [3]; in the data set on Liver microsome) was “metabolite_detected” each time.

For the molecule `CC(C)=CCC[C@]1(C)C=Cc2c(O)c3c(c(CC=C(C)C)c2O1)O[C@]12C(C3=O)[C@@H](S(=O)(=O)O)[C@@H]3C[C@H]1C(C)(C)O[C@@]2(C/C=C(/C)C(=O)O)C3=O` (stereo not given in full), the Drug metabolism result in data set [5] and in data set [6] was “metabolite_detected” throughout. The Retention_time in data set [7] is on record as 19.4 min.
